Reference: ChEMBL document CHEMBL1127442, “Triazolinone biphenylsulfonamide derivatives as orally active angiotensin II antagonists with potent AT1 receptor affinity and enhanced AT2 affinity” (J Med Chem, 1994)

Tests used:
[1] = molecular target: T1, Type-1 angiotensin II receptor (Oryctolagus cuniculus, UniProt P34976); experiment: In vitro inhibitory activity against angiotensin II rabbit aorta AT1 receptor using radioligand [125I]-Sar Ile-AII; assay type: tissue-based
T1 sequence (P34976 whole entry): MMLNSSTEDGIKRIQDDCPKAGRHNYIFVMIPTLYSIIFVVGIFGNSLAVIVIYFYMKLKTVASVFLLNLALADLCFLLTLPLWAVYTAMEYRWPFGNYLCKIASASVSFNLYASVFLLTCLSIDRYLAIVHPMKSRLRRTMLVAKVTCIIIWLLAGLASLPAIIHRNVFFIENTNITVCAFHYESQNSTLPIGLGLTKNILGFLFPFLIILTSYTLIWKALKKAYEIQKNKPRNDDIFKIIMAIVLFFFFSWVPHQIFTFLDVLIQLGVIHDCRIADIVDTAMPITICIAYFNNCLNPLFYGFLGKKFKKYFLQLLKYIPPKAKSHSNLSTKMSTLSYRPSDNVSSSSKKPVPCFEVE

[2] = molecular target: T2, Type-2 angiotensin II receptor (Rattus norvegicus, UniProt P35351); experiment: In vitro inhibitory activity against angiotensin II rat midbrain AT2 receptor using radioligand [125I]-Sar Ile-AII
T2 sequence (P35351 whole entry): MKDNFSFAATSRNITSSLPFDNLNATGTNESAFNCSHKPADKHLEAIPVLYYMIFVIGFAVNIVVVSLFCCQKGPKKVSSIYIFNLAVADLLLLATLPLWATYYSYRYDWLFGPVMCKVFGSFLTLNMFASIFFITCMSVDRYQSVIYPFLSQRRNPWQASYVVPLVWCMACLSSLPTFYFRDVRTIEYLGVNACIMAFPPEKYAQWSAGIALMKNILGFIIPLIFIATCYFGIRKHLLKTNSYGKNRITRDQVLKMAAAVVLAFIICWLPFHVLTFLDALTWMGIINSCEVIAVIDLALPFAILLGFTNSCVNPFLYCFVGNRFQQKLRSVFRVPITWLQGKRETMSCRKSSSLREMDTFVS
In short: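 Dithiothreitol ([…]) was added to the assay mixture to abolish residual AT1 binding. Tubes were run in duplicate, and IC50 came from nonlinear regression of displacement curves.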

IC50 [1] [nM]	IC50 [2] [nM]	Structure (SMILES)
0.32	82	CCCCc1nn(-c2ccccc2C(F)(F)F)c(=O)n1Cc1ccc(-c2ccccc2S(=O)(=O)NC(=O)C2CCCC2)cc1
0.13	53	CCCCc1nn(-c2ccccc2C(F)(F)F)c(=O)n1Cc1ccc(-c2ccccc2S(=O)(=O)NC(=O)c2ccccc2F)cc1
0.27	220	CCCCc1nn(-c2ccccc2C(F)(F)F)c(=O)n1Cc1ccc(-c2ccccc2S(=O)(=O)NC(=O)c2ccccc2C(F)(F)F)cc1
0.64	190	CCCCc1nn(-c2ccccc2C(F)(F)F)c(=O)n1Cc1ccc(-c2ccccc2S(=O)(=O)NC(=O)c2ccc(C)s2)cc1
0.37	120	CCCCc1nn(-c2ccccc2C(F)(F)F)c(=O)n1Cc1ccc(-c2ccccc2S(=O)(=O)NC(=O)C2(C)CC2(Cl)Cl)cc1 (configuration not stated)
5.5	> 300	O=C(NS(=O)(=O)c1ccccc1-c1ccc(Cn2c(CCCC(F)(F)F)nn(-c3ccccc3C(F)(F)F)c2=O)cc1)c1ccccc1
3.3	2300	CCCCc1nn(CC(C)(C)C)c(=O)n1Cc1ccc(-c2ccccc2S(=O)(=O)NC(=O)c2ccccc2)cc1
5	300	CCCCc1nn(-c2ccccc2C(F)(F)F)c(=O)n1Cc1ccc(-c2ccccc2S(=O)(=O)NC(=O)c2ccsc2)cc1
0.68	500	CCCCc1nn(-c2ccccc2C(F)(F)F)c(=O)n1Cc1ccc(-c2ccccc2S(=O)(=O)NC(=O)c2ccc(F)cc2)cc1
7	4600	CCCCc1nn(C(C)C)c(=O)n1Cc1ccc(-c2ccccc2S(=O)(=O)NC(=O)c2ccccc2)cc1
0.43	130	CCCCc1nn(-c2ccccc2C(F)(F)F)c(=O)n1Cc1ccc(-c2ccccc2S(=O)(=O)NC(=O)c2oc3ccccc3c2C)cc1
0.84	100	CCCCc1nn(-c2ccccc2C(F)(F)F)c(=O)n1Cc1ccc(-c2ccccc2S(=O)(=O)NC(=O)C2CCC2)cc1
0.72	780	CCCCc1nn(-c2ccccc2C(F)(F)F)c(=O)n1Cc1ccc(-c2ccccc2S(=O)(=O)NC(=O)c2cccc(Cl)c2Cl)cc1
4.7	> 1000	CCCCc1nn(-c2ccccc2C(F)(F)F)c(=O)n1Cc1ccc(-c2ccccc2S(=O)(=O)NC#N)cc1
1	520	CCCCc1nn(-c2ccccc2C(F)(F)F)c(=O)n1Cc1ccc(-c2ccccc2S(=O)(=O)NC(=O)c2cccnc2Cl)cc1
3.8	1400	CCCCc1nn(-c2ccccc2C(F)(F)F)c(=O)n1Cc1ccc(-c2ccccc2S(=O)(=O)NC(=O)c2ccc(C(F)(F)F)cc2)cc1
5.8	500	CC1CC1Cc1nn(-c2ccccc2C(F)(F)F)c(=O)n1Cc1ccc(-c2ccccc2S(=O)(=O)NC(=O)c2ccccc2)cc1 (configuration not stated)
0.72	43	CCCCc1nn(-c2ccccc2C(F)(F)F)c(=O)n1Cc1ccc(-c2ccccc2S(=O)(=O)NC(=O)c2sccc2Br)cc1
4.3	180	CCCCc1nn(-c2ccccc2C(F)(F)F)c(=O)n1Cc1ccc(-c2ccccc2S(=O)(=O)NC(=O)C2CCCO2)cc1 (configuration not stated)
0.81	80	CCCCc1nn(-c2ccccc2C(F)(F)F)c(=O)n1Cc1ccc(-c2ccccc2S(=O)(=O)NC(=O)c2sccc2C)cc1
0.67	84	CCCCc1nn(-c2ccccc2C(F)(F)F)c(=O)n1Cc1ccc(-c2ccccc2S(=O)(=O)NC(=O)c2cc(Br)sc2Br)cc1

IC50 [1] [nM]	IC50 [2] [nM]	Structure (SMILES)
2.4	150	CCCCc1nn(-c2ccccc2C(F)(F)F)c(=O)n1Cc1ccc(-c2ccccc2S(=O)(=O)NC(=O)c2cccc(Cl)c2)cc1
1.2	520	CCCCc1nn(-c2ccccc2C(F)(F)F)c(=O)n1Cc1ccc(-c2ccccc2S(=O)(=O)NC(=O)c2ccc(Cl)cc2)cc1
0.4	45	CCCCc1nn(-c2ccccc2C(F)(F)F)c(=O)n1Cc1ccc(-c2ccccc2S(=O)(=O)NC(=O)c2ccccc2Br)cc1
1.5	110	CCCCc1nn(-c2ccccc2C(F)(F)F)c(=O)n1Cc1ccc(-c2ccccc2S(=O)(=O)NC(=O)C2CC2)cc1
0.2	2400	CCCCc1nn(-c2ccccc2C(F)(F)F)c(=O)n1Cc1ccc(-c2ccccc2S(=O)(=O)NS(=O)(=O)c2ccccc2)cc1
5.9	190	CCCCc1nn(-c2ccccc2C(F)(F)F)c(=O)n1Cc1ccc(-c2ccccc2S(=O)(=O)NC(=O)c2c(C)cccc2C)cc1
5.5	1500	CCCCc1nn(-c2ccccc2C(F)(F)F)c(=O)n1Cc1ccc(-c2ccccc2S(=O)(=O)NC(=O)CCCC(=O)O)cc1
0.6	330	CCCCc1nn(-c2ccccc2C(F)(F)F)c(=O)n1Cc1ccc(-c2ccccc2S(=O)(=O)NC(=O)c2ccccc2-c2ccccc2)cc1
2.2	75	CCCCc1nn(-c2ccccc2C(F)(F)F)c(=O)n1Cc1ccc(-c2ccccc2S(=O)(=O)NC(=O)OCC)cc1
2.9	450	CCCCCCCC(=O)NS(=O)(=O)c1ccccc1-c1ccc(Cn2c(CCCC)nn(-c3ccccc3C(F)(F)F)c2=O)cc1
3.3	580	CCCCc1nn(-c2ccccc2C(F)(F)F)c(=O)n1Cc1ccc(-c2ccccc2S(=O)(=O)NC(=O)c2cccc(C(F)(F)F)c2)cc1
0.22	55	CCCCc1nn(-c2ccccc2C(F)(F)F)c(=O)n1Cc1ccc(-c2ccccc2S(=O)(=O)NC(=O)c2oc(C)cc2C)cc1
0.17	60	CCCCc1nn(-c2ccccc2C(F)(F)F)c(=O)n1Cc1ccc(-c2ccccc2S(=O)(=O)NC(=O)c2cc(C)oc2C(F)(F)F)cc1
0.41	72	CCCCc1nn(-c2ccccc2C(F)(F)F)c(=O)n1Cc1ccc(-c2ccccc2S(=O)(=O)NC(=O)c2ccccc2OC)cc1
0.76	400	CCCCc1nn(-c2ccccc2C(F)(F)F)c(=O)n1Cc1ccc(-c2ccccc2S(=O)(=O)NC(=O)c2ccc(C#N)cc2)cc1
2.6	500	CCCCc1nn(-c2c(Cl)cccc2Cl)c(=O)n1Cc1ccc(-c2ccccc2S(=O)(=O)NC(=O)c2ccccc2)cc1
0.8	76	CCCCc1nn(-c2ccccc2C(F)(F)F)c(=O)n1Cc1ccc(-c2ccccc2S(=O)(=O)NC(=O)C2(C)CC2)cc1
78	5200	CCCCc1nn(-c2ccccc2C(F)(F)F)c(=O)n1Cc1ccc(-c2ccccc2S(=O)(=O)Nc2ccc([N+](=O)[O-])cc2)cc1
0.22	80	CCCCc1nn(-c2ccccc2C(F)(F)F)c(=O)n1Cc1ccc(-c2ccccc2S(=O)(=O)NC(=O)C2(C)SCCS2)cc1
1.3	260	CCCCc1nn(-c2ccccc2C(F)(F)F)c(=O)n1Cc1ccc(-c2ccccc2S(=O)(=O)NC(=O)c2ccc(Cl)s2)cc1
